In ChEMBL document CHEMBL2040734, “Benzothiazoles: search for anticancer agents” (2012):

How the values were obtained:
Assay type in all cases: functional
MCF7 = assay: Growth inhibition of human MCF7 cells after 48 hrs by sulforhodamine B assay; details: MCF7, 48 h; for CC50: read-out: LC50 (the source's name)
In short: (§1)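 Adherent NCI-60 lines were grown in RPMI 1640 with 5% FBS and 2 mM L-glutamine, plated at 5000–40,000 cells/well and preincubated 24 h. They were then exposed to five concentrations (0.01–100 µM, from a DMSO stock) for 48 h at 37 °C, 5% CO2. Cells were fixed with cold TCA (10% final, 60 min, 4 °C) and stained with 0.4% SRB. Dye was solubilized in 10 mM Tris base and A515 read. GI50 was derived from time-zero, control and treated absorbances.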

OVCAR-4 [1] = assay: Cytotoxicity against human OVCAR4 cells assessed as cell growth at 1 uM after 48 hrs by sulforhodamine B assay; details: OVCAR-4, 48 h, read-out: Activity
SF-539 = assay: Cytotoxicity against human SF539 cells assessed as cell growth at 10 uM after 48 hrs by sulforhodamine B assay; details: SF-539, 48 h, read-out: Activity
SK-OV-3 = assay: Cytotoxicity against human SKOV3 cells assessed as cell growth at 10 uM after 48 hrs by sulforhodamine B assay; details: SK-OV-3, 48 h, read-out: Activity
HL-60(TB) = assay: Cytotoxicity against human HL-60(TB) cells assessed as cell growth at 0.1 uM after 48 hrs by sulforhodamine B assay; details: HL-60, 48 h, read-out: Activity
In short: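 NCI five-dose screen on the HL-60(TB) leukaemia line, grown in RPMI 1640 with 5% FBS and 2 mM L-glutamine and plated for 24 h before dosing. DMSO stocks were diluted in medium. Cells were exposed 48 h at 37 °C, then settled cells were fixed in 16% TCA (final) and stained with SRB, absorbance 515 nm. Percent growth = (Ti−Tz)/(C−Tz)×100, or (Ti−Tz)/Tz×100 when Ti<Tz.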

M14 [2] = assay: Cytotoxicity against human M14 cells assessed as cell growth at 100 uM after 48 hrs by sulforhodamine B assay; details: M14, 48 h, read-out: Activity
RXF 393 = assay: Growth inhibition of human RXF393 cells after 48 hrs by sulforhodamine B assay; details: RXF 393, 48 h; in short: as §1
SN12C [3] = assay: Cytotoxicity against human SN12C cells assessed as cell growth at 100 uM after 48 hrs by sulforhodamine B assay; details: read-out: Activity
RPMI-8226 = assay: Cytotoxicity against human RPMI8226 cells assessed as cell growth at 0.01 uM after 48 hrs by sulforhodamine B assay; details: RPMI-8226, 48 h, read-out: Activity
U-251 [4] = assay: Cytotoxicity against human U251 cells assessed as cell growth at 0.01 uM after 48 hrs by sulforhodamine B assay; details: U-251, 48 h, read-out: Activity
NCI-H23 = assay: Cytotoxicity against human NCI-H23 cells assessed as cell growth at 1 uM after 48 hrs by sulforhodamine B assay; details: NCI-H23, 48 h, read-out: Activity
SNB-75 = assay: Growth inhibition of human SNB75 cells after 48 hrs by sulforhodamine B assay; details: SNB-75, 48 h; in short: as §1
SK-MEL-2 [5] = assay: Cytotoxicity against human SK-MEL-2 cells assessed as cell growth at 100 uM after 48 hrs by sulforhodamine B assay; details: SK-MEL-2, 48 h, read-out: Activity
M14 [6] = assay: Cytotoxicity against human M14 cells assessed as cell growth at 1 uM after 48 hrs by sulforhodamine B assay; details: M14, 48 h, read-out: Activity
NCI-H322M = assay: Cytotoxicity against human NCI-H322M cells assessed as cell growth at 0.1 uM after 48 hrs by sulforhodamine B assay; details: read-out: Activity
SN12C [7] = assay: Cytotoxicity against human SN12C cells assessed as cell growth at 0.01 uM after 48 hrs by sulforhodamine B assay; details: read-out: Activity
OVCAR-4 [8] = assay: Growth inhibition of human OVCAR4 cells after 48 hrs by sulforhodamine B assay; details: OVCAR-4, 48 h; in short: as §1
786-0 = assay: Cytotoxicity against human 786-0 cells assessed as cell growth at 0.01 uM after 48 hrs by sulforhodamine B assay; details: 786-0, 48 h, read-out: Activity
In short: (§2)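 NCI-60 five-dose screen. Cells were grown in RPMI 1640 with 5% FBS and 2 mM L-glutamine and preincubated 24 h. Compound (DMSO stock) was tested at 0.01, 0.1, 1, 10 and 100 µM for 48 h at 37 °C. Cells were fixed in situ with cold TCA (final 10%) and stained with 0.4% SRB. A515 was read, and percent growth was calculated against time-zero and control plates.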

A498 = assay: Cytotoxicity against human A498 cells assessed as cell growth at 0.1 uM after 48 hrs by sulforhodamine B assay; details: A498, 48 h, read-out: Activity; in short: as §2
SK-MEL-2 [9] = assay: Cytotoxicity against human SK-MEL-2 cells assessed as cell growth at 10 '-5 M after 48 hrs by sulforhodamine B assay; details: SK-MEL-2, 48 h, read-out: Activity
NCI-H460 [10] = assay: Growth inhibition of human NCI-H460 cells after 48 hrs by sulforhodamine B assay; details: NCI-H460, 48 h; in short: as §1
NCI-H460 [11] = assay: Cytotoxicity against human NCI-H460 cells assessed as cell growth at 10 uM after 48 hrs by sulforhodamine B assay; details: NCI-H460, 48 h, read-out: Activity
SF-268 = assay: Cytotoxicity against human SF268 cells assessed as cell growth at 0.1 uM after 48 hrs by sulforhodamine B assay; details: SF-268, 48 h, read-out: Activity
A549 = assay: Cytotoxicity against human A549 cells assessed as cell growth at 0.1 uM after 48 hrs by sulforhodamine B assay; details: A549, 48 h, read-out: Activity; in short: as §2
U-251 [12] = assay: Cytotoxicity against human U251 cells assessed as cell growth at 10 uM after 48 hrs by sulforhodamine B assay; details: U-251, 48 h, read-out: Activity
SK-MEL-5 = assay: Cytotoxicity against human SK-MEL-5 cells assessed as cell growth at 10 uM after 48 hrs by sulforhodamine B assay; details: SK-MEL-5, 48 h, read-out: Activity
PC-3 = assay: Cytotoxicity against human PC3 cells assessed as cell growth at 100 uM after 48 hrs by sulforhodamine B assay; details: PC-3, 48 h, read-out: Activity
EKVX = assay: Cytotoxicity against human EKVX cells assessed as cell growth at 1 uM after 48 hrs by sulforhodamine B assay; details: read-out: Activity
In short: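 Five-dose NCI panel run at 0.01, 0.1, 1, 10 and 100 µM. Cells were in RPMI 1640 with 5% FBS and 2 mM L-glutamine, seeded at 5000–40,000 cells/well and pre-incubated 24 h. Drug was diluted from a DMSO stock into medium with 50 µg/ml gentamicin. Exposure was 48 h at 37 °C, 5% CO2. Cells were fixed with cold TCA and stained with 0.4% SRB, read at 515 nm. Percent growth came from time-zero, control and test absorbances.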

Compound	GI50 (MCF7) [nM]	TGI (MCF7) [nM]	CC50 (MCF7) [nM]	growth at 1 µM (OVCAR-4 [1]) [%]	growth at 10 µM (SF-539) [%]	growth at 10 µM (SK-OV-3) [%]	growth at 0.1 µM (HL-60(TB)) [%]	growth at 100 µM (M14 [2]) [%]	GI50 (RXF 393) [nM]	TGI (RXF 393) [nM]	growth at 100 µM (SN12C [3]) [%]	growth at 0.01 µM (RPMI-8226) [%]	growth at 0.01 µM (U-251 [4]) [%]	growth at 1 µM (NCI-H23) [%]	GI50 (SNB-75) [nM]	LC50 (SNB-75) [nM]	growth at 100 µM (SK-MEL-2 [5]) [%]	growth at 1 µM (M14 [6]) [%]	growth at 0.1 µM (NCI-H322M) [%]	growth at 0.01 µM (SN12C [7]) [%]	further results
Clc1cccc(Cl)c1Nc1nc2cccc(Cl)c2s1	811	2240	5370	44	-81	-89	103	-56	676	2410	-84	103	104	59	791	> 100000	-44	73	102	91	GI50 (OVCAR-4 [8]): 708 nM; LC50 (OVCAR-4 [8]): 5050 nM; TGI (OVCAR-4 [8]): 2140 nM; growth at 0.01 µM (786-0): 106%; growth at 0.1 µM (A498): 67%; growth at 10 µM (SK-MEL-2 [9]): -52.7%; GI50 (NCI-H460 [10]): 1320 nM; TGI (NCI-H460 [10]): 2970 nM; growth at 10 µM (NCI-H460 [11]): -75%; growth at 0.1 µM (SF-268): 97%; growth at 0.1 µM (A549): 99%; growth at 10 µM (U-251 [12]): -84%; growth at 10 µM (SK-MEL-5): -95%; growth at 100 µM (PC-3): -74%; growth at 1 µM (EKVX): 15%
Cc1ccc2nc(Nc3c(C)cccc3C)sc2c1	1200	> 100000	> 100000	71	57	47	106	53	1200	> 100000	52	101	97	79	1260	> 100000	53	58	105	88	CC50 (RXF 393; read-out: LC50 (the source's name)): > 100000 nM; TGI (SNB-75): > 100000 nM; GI50 (OVCAR-4 [8]): > 100000 nM; LC50 (OVCAR-4 [8]): > 100000 nM; TGI (OVCAR-4 [8]): > 100000 nM; growth at 0.01 µM (786-0): 97%; growth at 0.1 µM (A498): 68%; growth at 10 µM (SK-MEL-2 [9]): 34.6%; LC50 (concentration killing 50% of cells) (NCI-H460 [10]): > 100000 nM; TGI (NCI-H460 [10]): > 100000 nM; growth at 10 µM (NCI-H460 [11]): 22%; growth at 0.1 µM (SF-268): 100%; growth at 0.1 µM (A549): 108%; growth at 10 µM (U-251 [12]): 63%; growth at 10 µM (SK-MEL-5): 33%; growth at 100 µM (PC-3): 56%; growth at 1 µM (EKVX): 62%
